Source: ChEMBL document CHEMBL1165965, “Synthesis and structure-activity relationships of 1,2,3,4-tetrahydropyrido[2,3-b]pyrazines as potent and selective inhibitors of the anaplastic lymphoma kinase” (Bioorg Med Chem, 2010)

Legend:
[1] = biological target: T1, Serine/threonine-protein kinase BRSK1 (Homo sapiens) (UniProt Q8TDC3); assay: Inhibition of BRSK1 at 1 uM
T1 sequence (whole entry): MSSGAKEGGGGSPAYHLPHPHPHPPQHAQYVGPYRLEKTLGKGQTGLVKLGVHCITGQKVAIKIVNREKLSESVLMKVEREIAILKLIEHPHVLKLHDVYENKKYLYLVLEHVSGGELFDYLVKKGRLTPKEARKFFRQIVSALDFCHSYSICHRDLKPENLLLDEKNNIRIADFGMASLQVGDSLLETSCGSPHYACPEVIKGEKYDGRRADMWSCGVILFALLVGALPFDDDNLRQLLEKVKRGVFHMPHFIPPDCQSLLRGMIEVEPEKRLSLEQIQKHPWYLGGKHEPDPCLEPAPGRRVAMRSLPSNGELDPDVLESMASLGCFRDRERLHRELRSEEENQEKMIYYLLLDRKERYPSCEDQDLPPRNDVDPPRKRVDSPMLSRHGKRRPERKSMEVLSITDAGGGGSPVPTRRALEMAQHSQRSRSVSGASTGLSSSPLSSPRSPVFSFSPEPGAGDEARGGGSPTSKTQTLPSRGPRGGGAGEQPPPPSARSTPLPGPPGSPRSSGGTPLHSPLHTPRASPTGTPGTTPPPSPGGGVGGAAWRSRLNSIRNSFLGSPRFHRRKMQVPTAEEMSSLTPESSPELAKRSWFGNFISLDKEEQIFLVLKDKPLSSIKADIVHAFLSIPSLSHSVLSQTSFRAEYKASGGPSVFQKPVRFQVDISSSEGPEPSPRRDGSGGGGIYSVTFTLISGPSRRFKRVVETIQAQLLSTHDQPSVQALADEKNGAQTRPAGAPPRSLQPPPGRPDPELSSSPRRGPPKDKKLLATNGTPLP
In short: (§1)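 Ambit KINOMEscan screen at a single concentration across a 250–400 kinase panel, recorded as percent inhibition. Selectivity was expressed as S(90), the fraction of kinases inhibited >90%.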

[2] = biological target: Protein kinase C eta type (Homo sapiens) (UniProt P24723); assay: Inhibition of PRKCH at 1 uM
[3] = biological target: Calcium/calmodulin-dependent protein kinase kinase 2 (Homo sapiens) (UniProt Q96RR4); assay: Inhibition of CAMKK2 at 1 uM; in short: as §1
[4] = biological target: Tyrosine-protein kinase Fes/Fps (Homo sapiens) (UniProt P07332); assay: Inhibition of FES at 1 uM
In short: (§2)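 Single-concentration screen using Ambit Bioscience KINOMEscan technology across a panel of 250–400 kinases. Per-kinase inhibition from this screen was summarized as S(90), the fraction of kinases inhibited by more than 90%.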

[5] = biological target: Serine/threonine-protein kinase SIK1 (Homo sapiens) (UniProt P57059); assay: Inhibition of SIK at 1 uM
[6] = biological target: Serine/threonine-protein kinase PAK 4 (Homo sapiens) (UniProt O96013); assay: Inhibition of PAK4 at 1 uM
[7] = biological target: Tyrosine-protein kinase Blk (Homo sapiens) (UniProt P51451); assay: Inhibition of BLK at 1 uM; in short: as §1
[8] = biological target: T2, Serine/threonine-protein kinase tousled-like 1 (Homo sapiens) (UniProt Q9UKI8); assay: Inhibition of TLK1 at 1 uM
T2 sequence (whole entry): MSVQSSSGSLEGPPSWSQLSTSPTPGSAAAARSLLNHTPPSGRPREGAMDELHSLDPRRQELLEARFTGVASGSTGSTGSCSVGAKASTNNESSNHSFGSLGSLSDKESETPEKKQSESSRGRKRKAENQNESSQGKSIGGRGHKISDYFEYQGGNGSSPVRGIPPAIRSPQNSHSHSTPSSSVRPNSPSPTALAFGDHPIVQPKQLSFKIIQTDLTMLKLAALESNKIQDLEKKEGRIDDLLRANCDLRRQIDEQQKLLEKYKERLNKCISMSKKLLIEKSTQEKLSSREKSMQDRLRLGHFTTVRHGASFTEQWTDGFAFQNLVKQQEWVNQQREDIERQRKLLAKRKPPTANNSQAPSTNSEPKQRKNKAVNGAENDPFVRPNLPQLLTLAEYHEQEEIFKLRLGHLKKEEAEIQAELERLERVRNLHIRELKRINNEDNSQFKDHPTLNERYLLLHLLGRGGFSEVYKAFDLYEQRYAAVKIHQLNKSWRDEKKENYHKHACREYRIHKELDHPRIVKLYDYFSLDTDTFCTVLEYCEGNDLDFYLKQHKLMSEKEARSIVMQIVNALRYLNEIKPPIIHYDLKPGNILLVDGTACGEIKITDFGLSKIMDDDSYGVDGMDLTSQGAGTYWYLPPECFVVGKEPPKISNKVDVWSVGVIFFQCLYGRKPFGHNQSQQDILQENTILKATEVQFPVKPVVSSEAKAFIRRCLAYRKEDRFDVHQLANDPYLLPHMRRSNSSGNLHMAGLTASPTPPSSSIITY

[9] = biological target: Ephrin type-A receptor 7 (Homo sapiens) (UniProt Q15375); assay: Inhibition of EPHA7 at 1 uM; in short: as §2
[10] = biological target: Mitogen-activated protein kinase kinase kinase 10 (Homo sapiens) (UniProt Q02779); assay: Inhibition of MLK2 at 1 uM
In short: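 Kinase-panel screen using KINOMEscan technology, with 250–400 kinases per panel. Each compound was tested at a single concentration, and inhibition of each kinase was recorded. Selectivity was summarised as S(90), the fraction of kinases inhibited by more than 90%.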

[11] = biological target: Casein kinase I isoform gamma-2 (Homo sapiens) (UniProt P78368); assay: Inhibition of CSNK1G2 at 1 uM; in short: as §2
[12] = biological target: Mast/stem cell growth factor receptor Kit (Homo sapiens) (UniProt P10721); assay: Inhibition of KIT at 1 uM
In short: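 Single-concentration screen on the Ambit KINOMEscan platform, run against a panel of 250–400 kinases. Per-kinase inhibition was also summarized as S(90), the fraction of kinases inhibited by more than 90%.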

[13] = biological target: Bone morphogenetic protein receptor type-1A (Homo sapiens) (UniProt P36894); assay: Inhibition of BMPR1A at 1 uM; in short: as §1
[14] = test system: Tyrosine-protein kinase ABL1 (Homo sapiens), P00519 [H396P]; assay: Inhibition of ABL1 H396P mutant at 1 uM; in short: as §1
[15] = biological target: T3, Dual specificity mitogen-activated protein kinase kinase 3 (Homo sapiens) (UniProt P46734); assay: Inhibition of MEK3 at 1 uM
T3 sequence (whole entry): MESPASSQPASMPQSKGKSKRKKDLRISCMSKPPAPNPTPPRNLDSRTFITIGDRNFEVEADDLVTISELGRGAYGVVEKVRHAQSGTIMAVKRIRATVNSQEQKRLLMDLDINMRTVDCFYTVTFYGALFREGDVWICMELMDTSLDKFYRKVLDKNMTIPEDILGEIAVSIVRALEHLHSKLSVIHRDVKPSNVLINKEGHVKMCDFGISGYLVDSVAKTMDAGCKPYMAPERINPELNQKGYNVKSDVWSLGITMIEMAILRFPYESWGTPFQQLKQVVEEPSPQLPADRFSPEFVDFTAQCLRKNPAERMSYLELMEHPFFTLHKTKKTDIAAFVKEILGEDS

[16] = biological target: Wee1-like protein kinase 2 (Homo sapiens) (UniProt P0C1S8); assay: Inhibition of WEE2 at 1 uM
Chain of Wee1-like protein kinase 2 (Homo sapiens) (P0C1S8 whole entry, looked up): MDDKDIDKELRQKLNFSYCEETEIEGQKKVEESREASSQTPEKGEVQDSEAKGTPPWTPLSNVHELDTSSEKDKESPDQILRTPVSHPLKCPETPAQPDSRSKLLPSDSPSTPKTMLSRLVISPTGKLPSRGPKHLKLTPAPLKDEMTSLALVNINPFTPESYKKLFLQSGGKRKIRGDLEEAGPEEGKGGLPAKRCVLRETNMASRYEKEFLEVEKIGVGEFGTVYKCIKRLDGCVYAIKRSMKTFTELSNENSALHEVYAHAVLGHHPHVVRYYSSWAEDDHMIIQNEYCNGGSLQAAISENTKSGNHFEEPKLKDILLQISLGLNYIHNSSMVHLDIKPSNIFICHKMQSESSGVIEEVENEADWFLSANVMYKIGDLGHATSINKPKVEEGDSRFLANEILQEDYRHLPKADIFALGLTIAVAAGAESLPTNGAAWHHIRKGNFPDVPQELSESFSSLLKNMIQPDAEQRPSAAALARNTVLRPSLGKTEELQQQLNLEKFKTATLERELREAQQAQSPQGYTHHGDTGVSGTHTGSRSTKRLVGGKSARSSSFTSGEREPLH

Chain of Tyrosine-protein kinase Blk (Homo sapiens) (P51451 2-505 limits assumed): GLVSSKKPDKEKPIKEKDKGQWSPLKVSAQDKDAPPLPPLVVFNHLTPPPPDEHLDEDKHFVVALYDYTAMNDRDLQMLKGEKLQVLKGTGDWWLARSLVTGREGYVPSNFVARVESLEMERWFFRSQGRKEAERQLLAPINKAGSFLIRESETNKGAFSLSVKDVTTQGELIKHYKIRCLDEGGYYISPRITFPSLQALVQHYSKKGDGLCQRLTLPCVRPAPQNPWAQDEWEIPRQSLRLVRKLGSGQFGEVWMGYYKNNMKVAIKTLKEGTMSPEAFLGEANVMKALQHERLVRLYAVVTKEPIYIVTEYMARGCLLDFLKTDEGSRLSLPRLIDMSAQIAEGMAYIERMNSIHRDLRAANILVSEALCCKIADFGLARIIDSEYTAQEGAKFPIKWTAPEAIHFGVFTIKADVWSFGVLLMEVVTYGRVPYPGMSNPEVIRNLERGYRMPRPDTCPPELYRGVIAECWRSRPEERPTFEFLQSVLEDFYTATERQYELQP
Chain of Bone morphogenetic protein receptor type-1A (Homo sapiens) (P36894 whole entry): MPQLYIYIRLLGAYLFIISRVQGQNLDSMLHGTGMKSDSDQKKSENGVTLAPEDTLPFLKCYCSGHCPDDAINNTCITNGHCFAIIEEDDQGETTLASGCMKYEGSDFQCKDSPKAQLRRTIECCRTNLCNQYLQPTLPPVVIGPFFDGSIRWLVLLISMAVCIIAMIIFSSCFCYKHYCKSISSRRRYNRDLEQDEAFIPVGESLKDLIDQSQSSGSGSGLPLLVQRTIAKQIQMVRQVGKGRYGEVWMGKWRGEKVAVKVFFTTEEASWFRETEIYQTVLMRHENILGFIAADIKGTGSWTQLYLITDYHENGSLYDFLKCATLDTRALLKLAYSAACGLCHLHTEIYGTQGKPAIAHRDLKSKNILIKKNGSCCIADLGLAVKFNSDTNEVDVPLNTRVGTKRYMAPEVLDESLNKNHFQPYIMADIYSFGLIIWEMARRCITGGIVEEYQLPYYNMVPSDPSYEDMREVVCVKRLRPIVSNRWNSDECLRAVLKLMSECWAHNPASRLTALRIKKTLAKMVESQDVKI
Chain of Serine/threonine-protein kinase PAK 4 (Homo sapiens) (O96013 whole entry, looked up): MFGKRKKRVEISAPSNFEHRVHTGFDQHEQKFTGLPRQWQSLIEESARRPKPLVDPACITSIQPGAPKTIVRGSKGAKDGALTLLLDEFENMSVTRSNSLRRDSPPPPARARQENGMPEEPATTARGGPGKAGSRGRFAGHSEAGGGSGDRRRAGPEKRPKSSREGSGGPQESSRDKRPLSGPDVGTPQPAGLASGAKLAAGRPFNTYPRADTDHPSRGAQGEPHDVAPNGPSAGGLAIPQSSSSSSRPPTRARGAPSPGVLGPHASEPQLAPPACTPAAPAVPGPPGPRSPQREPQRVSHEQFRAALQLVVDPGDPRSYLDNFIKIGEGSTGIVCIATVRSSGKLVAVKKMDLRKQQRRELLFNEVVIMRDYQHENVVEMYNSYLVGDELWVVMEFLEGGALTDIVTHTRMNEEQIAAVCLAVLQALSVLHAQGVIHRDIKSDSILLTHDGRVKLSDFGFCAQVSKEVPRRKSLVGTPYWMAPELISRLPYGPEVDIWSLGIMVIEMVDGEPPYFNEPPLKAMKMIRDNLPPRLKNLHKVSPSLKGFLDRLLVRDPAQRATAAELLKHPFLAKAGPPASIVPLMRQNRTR
Chain of Ephrin type-A receptor 7 (Homo sapiens) (Q15375 28-998 limits assumed): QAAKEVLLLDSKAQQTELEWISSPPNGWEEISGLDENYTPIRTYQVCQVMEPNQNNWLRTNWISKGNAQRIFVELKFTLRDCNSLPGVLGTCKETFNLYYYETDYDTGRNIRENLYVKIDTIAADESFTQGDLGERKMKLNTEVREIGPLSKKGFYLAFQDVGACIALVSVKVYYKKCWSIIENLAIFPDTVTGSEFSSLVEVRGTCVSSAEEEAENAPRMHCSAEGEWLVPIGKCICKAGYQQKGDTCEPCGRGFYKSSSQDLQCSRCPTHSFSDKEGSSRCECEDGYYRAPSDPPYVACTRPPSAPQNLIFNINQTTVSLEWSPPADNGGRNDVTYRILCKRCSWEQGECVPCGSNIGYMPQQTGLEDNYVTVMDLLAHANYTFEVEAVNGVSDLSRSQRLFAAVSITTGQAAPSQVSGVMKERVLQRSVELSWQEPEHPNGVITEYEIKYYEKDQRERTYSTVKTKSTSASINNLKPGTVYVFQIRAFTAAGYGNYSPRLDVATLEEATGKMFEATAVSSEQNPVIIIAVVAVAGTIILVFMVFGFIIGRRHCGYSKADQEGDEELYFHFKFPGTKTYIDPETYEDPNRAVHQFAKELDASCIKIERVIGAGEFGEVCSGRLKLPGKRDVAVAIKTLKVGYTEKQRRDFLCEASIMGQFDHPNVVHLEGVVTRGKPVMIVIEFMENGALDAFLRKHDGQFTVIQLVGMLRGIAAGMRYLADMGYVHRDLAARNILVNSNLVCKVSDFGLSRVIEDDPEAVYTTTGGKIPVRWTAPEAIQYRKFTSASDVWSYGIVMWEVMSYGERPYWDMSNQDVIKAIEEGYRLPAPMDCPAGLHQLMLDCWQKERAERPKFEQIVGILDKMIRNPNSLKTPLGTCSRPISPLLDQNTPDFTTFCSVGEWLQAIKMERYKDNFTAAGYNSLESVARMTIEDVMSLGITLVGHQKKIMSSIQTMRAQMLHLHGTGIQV
Chain of Tyrosine-protein kinase Fes/Fps (Homo sapiens) (P07332 whole entry): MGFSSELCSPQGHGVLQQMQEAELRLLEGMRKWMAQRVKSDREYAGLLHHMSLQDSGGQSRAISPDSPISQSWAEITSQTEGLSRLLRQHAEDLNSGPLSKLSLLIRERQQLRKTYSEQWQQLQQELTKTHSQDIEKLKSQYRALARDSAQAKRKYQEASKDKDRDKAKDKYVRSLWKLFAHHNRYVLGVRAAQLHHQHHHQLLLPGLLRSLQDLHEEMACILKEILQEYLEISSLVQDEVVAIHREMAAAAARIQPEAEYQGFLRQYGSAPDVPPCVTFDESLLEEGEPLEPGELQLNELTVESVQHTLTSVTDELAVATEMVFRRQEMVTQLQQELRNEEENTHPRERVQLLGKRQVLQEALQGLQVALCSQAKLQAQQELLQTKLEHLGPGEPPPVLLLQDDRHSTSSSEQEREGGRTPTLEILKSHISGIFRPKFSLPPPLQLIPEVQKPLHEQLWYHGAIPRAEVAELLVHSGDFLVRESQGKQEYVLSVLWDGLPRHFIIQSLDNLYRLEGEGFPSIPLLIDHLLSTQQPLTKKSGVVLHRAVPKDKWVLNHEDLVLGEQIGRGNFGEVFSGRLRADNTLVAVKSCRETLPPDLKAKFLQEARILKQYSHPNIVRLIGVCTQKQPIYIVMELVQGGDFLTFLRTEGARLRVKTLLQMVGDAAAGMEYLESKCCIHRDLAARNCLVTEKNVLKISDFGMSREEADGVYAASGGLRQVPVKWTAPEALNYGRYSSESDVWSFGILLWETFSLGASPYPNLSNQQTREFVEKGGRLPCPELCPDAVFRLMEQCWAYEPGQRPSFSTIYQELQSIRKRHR
Chain of Mast/stem cell growth factor receptor Kit (Homo sapiens) (P10721 whole entry): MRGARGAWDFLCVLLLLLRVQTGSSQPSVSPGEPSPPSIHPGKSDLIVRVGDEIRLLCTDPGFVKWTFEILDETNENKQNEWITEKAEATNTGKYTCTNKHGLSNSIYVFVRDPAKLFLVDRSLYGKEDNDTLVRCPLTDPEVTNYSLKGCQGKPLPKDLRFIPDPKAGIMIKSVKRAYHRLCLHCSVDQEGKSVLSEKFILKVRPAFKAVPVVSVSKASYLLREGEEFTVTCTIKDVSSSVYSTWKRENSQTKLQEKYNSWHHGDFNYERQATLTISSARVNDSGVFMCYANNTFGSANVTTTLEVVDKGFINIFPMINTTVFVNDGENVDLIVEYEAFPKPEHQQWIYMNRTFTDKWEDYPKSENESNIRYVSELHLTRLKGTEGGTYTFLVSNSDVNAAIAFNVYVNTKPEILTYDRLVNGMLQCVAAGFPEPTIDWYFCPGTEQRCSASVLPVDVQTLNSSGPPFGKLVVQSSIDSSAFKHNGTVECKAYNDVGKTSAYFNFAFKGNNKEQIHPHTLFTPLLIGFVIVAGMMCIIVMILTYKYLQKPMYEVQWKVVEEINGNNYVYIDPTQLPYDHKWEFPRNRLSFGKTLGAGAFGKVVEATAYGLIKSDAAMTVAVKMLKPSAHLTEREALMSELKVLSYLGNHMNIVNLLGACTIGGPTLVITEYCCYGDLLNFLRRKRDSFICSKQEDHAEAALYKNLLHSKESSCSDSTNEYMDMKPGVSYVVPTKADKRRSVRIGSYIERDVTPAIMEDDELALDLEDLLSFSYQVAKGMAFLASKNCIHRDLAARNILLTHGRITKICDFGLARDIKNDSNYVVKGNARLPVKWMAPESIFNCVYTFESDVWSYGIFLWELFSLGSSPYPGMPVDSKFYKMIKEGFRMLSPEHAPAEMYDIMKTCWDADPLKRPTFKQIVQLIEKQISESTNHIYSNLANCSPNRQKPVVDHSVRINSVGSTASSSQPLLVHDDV

| inhibition [1] [%] | inhibition [2] [%] | inhibition [3] [%] | inhibition [4] [%] | inhibition [5] [%] | inhibition [6] [%] | inhibition [7] [%] | inhibition [8] [%] | inhibition [9] [%] | inhibition [10] [%] | inhibition [11] [%] | inhibition [12] [%] | inhibition [13] [%] | inhibition [14] [%] | inhibition [15] [%] | inhibition [16] [%] | SMILES |
| --- | --- | --- | --- | --- | --- | --- | --- | --- | --- | --- | --- | --- | --- | --- | --- | --- |
| < 50 | < 50 | < 50 | < 50 | < 50 | < 50 | < 50 | < 50 | < 50 | < 50 | < 50 | 75 | < 50 | < 50 | < 50 | < 50 | CC(=O)N1CCN(c2cc(-c3cnc4c(c3)N(Cc3cc(Cl)ccc3C(F)(F)F)CCN4)ccn2)CC1 |
| < 50 | < 50 | < 50 | < 50 | < 50 | < 50 | < 50 | < 50 | < 50 | < 50 | < 50 | < 50 | < 50 | < 50 |  |  | O=C(O)c1ccc(-c2cnc3c(c2)N(Cc2cc(Cl)ccc2C(F)(F)F)CCN3)cc1 |
| < 50 | < 50 | < 50 | < 50 | < 50 | < 50 | < 50 | < 50 | < 50 | < 50 | < 50 | < 50 | < 50 | < 50 |  |  | O=C(c1ccc(-c2cnc3c(c2)N(Cc2cc(Cl)ccc2C(F)(F)F)CCN3)cc1)N1CCCCC1 |
| < 50 | < 50 | < 50 | < 50 | < 50 | < 50 | < 50 | < 50 | < 50 | < 50 | < 50 | < 50 | < 50 | < 50 | < 50 | < 50 | CN1CCN(c2ccc(-c3cnc4c(c3)N(Cc3cc(Cl)ccc3C(F)(F)F)CCN4)cn2)CC1 |
| < 50 | < 50 | < 50 | < 50 | < 50 | < 50 | < 50 | < 50 | < 50 | < 50 | < 50 | 56.5 | < 50 | 58.5 | < 50 | < 50 | CN1CCN(c2ccc(-c3cnc4c(c3)N(Cc3cc(F)ccc3F)CCN4)cn2)CC1 |
| < 50 | < 50 | < 50 | < 50 | < 50 | < 50 | < 50 | < 50 | < 50 | < 50 | < 50 | 87 | < 50 | < 50 | < 50 | < 50 | CN1CCN(c2ccc(-c3cnc4c(c3)N(Cc3cc(Cl)ccc3Cl)CCN4)cn2)CC1 |
| < 50 | < 50 | < 50 | < 50 | < 50 | < 50 | < 50 | < 50 | < 50 | < 50 | < 50 | < 50 | < 50 | < 50 |  |  | COC1CCN(C(=O)c2ccc(-c3cnc4c(c3)N(Cc3cc(Cl)ccc3C(F)(F)F)CCN4)cc2)CC1 |
| < 50 | < 50 | < 50 | < 50 | < 50 | < 50 | < 50 | < 50 | < 50 | < 50 | < 50 | 73 | < 50 | 85 | < 50 | < 50 | CN1CCN(c2ccc(-c3cnc4c(c3)N(Cc3c(F)ccc(F)c3Cl)CCN4)cn2)CC1 |
| < 50 | < 50 | < 50 | < 50 | < 50 | < 50 | < 50 | < 50 | < 50 | < 50 | < 50 | 96 | < 50 | < 50 | < 50 | < 50 | FC(F)(F)c1ccc(Cl)cc1CN1CCNc2ncc(-c3ccnc(N4CCNCC4)c3)cc21 |
| < 50 | < 50 | < 50 | < 50 | 81.6 | < 50 | < 50 | < 50 | < 50 | < 50 | < 50 | 89.5 | < 50 | < 50 |  |  | O=C(c1ccc(-c2cnc3c(c2)N(Cc2cc(Cl)ccc2C(F)(F)F)CCN3)cc1)N1CCC(N2CCCC2)CC1 |
